Data on nine compounds can be found in ChEMBL document CHEMBL1759856, “Synthesis and study of 2-amino-7-bromofluorenes modified with nitroxides and their precursors as dual anti-amyloid and antioxidant active compounds” (Eur J Med Chem, 2011).

Test [1] can be described thus: Antioxidant activity assessed as hydroxyl radical scavenging activity at 0.2 to 10 uM. Type of test: functional. The procedure, abridged:
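Hydroxyl radical scavenging was measured with a commercial HORAC kit, per the manufacturer's protocol, at compound concentrations of 0.2, 1 and 10 µM. Read-out was fluorescence (ex 485 nm, em 530 nm) of a reporter that is inversely proportional to surviving radical. Distilled water served as control.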

A short description of test [2]: Antioxidant activity assessed as hydroxyl radical scavenging activity by electron paramagnetic resonance spectra analysis. Type of test: functional. More on the design: concentration or dose not given beside the values. In short, it runs like this: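 For EPR, 9 µl of ROS mixture was combined immediately with 1 µl of compound from a 2 mM stock. About 5 µl was loaded into a sealed quartz capillary for measurement.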

The nature of test [3]: Antioxidant activity assessed as peroxyl radical scavenging activity by electron paramagnetic resonance spectra analysis. Type of test: functional.
Test [4] can be described thus: Antioxidant activity assessed as peroxyl radical scavenging activity at 10 uM by fluorescence quenching assay. The test is classed as functional. The procedure, abridged: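 Peroxyl radicals were assayed with a commercial ORAC kit, per the manufacturer's protocol, with compound at 10 µM. The read-out was quenching of indicator fluorescence (ex 480 nm, em 520 nm).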

Test [5] deals with HBMEC. Nature of the test: Antiinflammatory activity in HBMEC cells assessed as inhibition of TGRL lipolysis-induced IL-8 gene expression by RT-PCR analysis relative to control. Type of test: functional, cell-based. As to conditions: Homo sapiens. In short, it runs like this: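 HBMEC (passage 6) were grown in serum-free or 10%-serum complete medium on attachment factor at 37°C in 5% CO2. Cells were pretreated 30 min with 200 µM compound, then exposed 3 h to TGRL (150 mg/dL) plus lipoprotein lipase (2 U/mL), preincubated together 30 min at 37°C. IL-8 mRNA was measured by SYBR Green qRT-PCR, normalized to GAPDH, comparative CT; N = 3.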

The subject of test [6] is HBMEC. Description: Antiinflammatory activity in HBMEC cells assessed as inhibition of TGRL lipolysis-induced COX-2 gene expression by RT-PCR analysis relative to control. The following applies: Homo sapiens. Type of test: functional, cell-based. The procedure, abridged:
(§1)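 Human brain microvascular endothelial cells (passage 6) grown at 37°C, 5% CO2; pre-treated 30 min with 200 µM compound, then 3 h with TGRL (150 mg/dL) plus lipoprotein lipase (2U/mL), pre-incubated together 30 min at 37°C. Total RNA reverse-transcribed; SYBR Green real-time PCR normalised to GAPDH, comparative CT method; N = 3.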

The subject of test [7] is HBMEC. Description: Antiinflammatory activity in HBMEC cells assessed as inhibition of TGRL lipolysis-induced ATF3 gene expression by RT-PCR analysis relative to control. As to conditions: Homo sapiens. The test is classed as functional, cell-based. In short, it runs like this: as §1

Molecules are shown by their SMILES. Calls of active or inactive are those of the source. The calls are words filed in the database; no cut-off is given here.

For the compound `CC1(C)C=C(CNc2ccc3c(c2)Cc2cc(Br)ccc2-3)C(C)(C)N1[O]`, the outcome in test [1] and in test [4] was Active. The Activity in test [2] is 28%; in test [3] it was 73%. For the same compound, the outcome in the test on HBMEC [5] was inactive.

Take `CN1C(C)(C)C=C(CNc2ccc3c(c2)Cc2cc(Br)ccc2-3)C1(C)C`: the outcome in test [1] and in test [4] was Active. In addition, the Activity was 29% in test [2] and 100% in test [3]. The result in the test on HBMEC [5] was inactive.

`CN(C)c1ccc2c(c1)Cc1cc(Br)ccc1-2`: the outcome in test [1] and in test [4] was Active.

Regarding `CC1(C)C=C(CNc2ccc3c(c2)Cc2cc(Br)ccc2-3)CC(C)(C)N1[O]`, the outcome (in test [1]; in test [4]; in the test on HBMEC [5]) was Active. Further, the Activity in test [2] came to 26%.

As for `CN(CC1=CC(C)(C)N([O])C1(C)C)c1ccc2c(c1)Cc1cc(Br)ccc1-2`, the result in test [1] and in test [4] was Active. For the same compound, the Activity in test [2] is 18%. Further, the fold change (FC) is 2.7 with HBMEC [6] and 18.3 with HBMEC [7].

With `CC1(C)CC(O)CC(C)(C)N1[O]`, the outcome in test [1] and in test [4] was Active.

Turning to `CN(CC1=CC(C)(C)NC1(C)C)c1ccc2c(c1)Cc1cc(Br)ccc1-2`, the outcome in test [1] and in test [4] was Active. Further, the Activity in test [2] is 18%; in test [3] it was 100%. In addition, the outcome in the test on HBMEC [5] was inactive.

For the compound `CC1(C)C(Br)=C(CNc2ccc3c(c2)Cc2cc(Br)ccc2-3)C(C)(C)N1[O]`, the outcome in test [1] and in test [4] was Active. Moreover, the Activity in test [2] is 10%. Also, the result with HBMEC [5] was inactive.

For the compound `CC1(C)C=C(CNc2ccc3c(c2)Cc2cc(Br)ccc2-3)CC(C)(C)N1O`, the outcome (in test [1]; in test [4]; in the test on HBMEC [5]) was Active. For the same compound, the Activity in test [2] was found to be 61%; in test [3], 80%.
